Source: ChEMBL document CHEMBL1142195, “A novel nonnucleoside analogue that inhibits human immunodeficiency virus type 1 isolates resistant to current nonnucleoside reverse transcriptase inhibitors” (Antimicrob Agents Chemother, 2007)
Active and inactive are the calls of the source. The calls are words filed in the database; no cut-off is given here.

Experiments:
[1] = test system: Human immunodeficiency virus 1; assay: Antiviral activity against HIV1 isolate with RT 103N, 238N mutation relative to wild type; assay type: functional
Method in brief: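 Mutant RT clones built in pNL4-3.Luc.R−E− reporter, VSV-G-pseudotyped, single-round infection of HeLa-JC53 cells (15,000/well, MOI 0.03) with 1:4 serial compound dilutions in DMEM (phenol red-free), 2% FBS, 0.2% final DMSO; 48 h at 37°C, 5% CO2; luciferase chemiluminescence read-out. Fold change in EC50 relative to wild-type virus; mean of two tests.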

[2] = test system: Human immunodeficiency virus 1; assay: Antiviral activity against HIV1 isolate with RT 103N, 190A mutation relative to wild type; assay type: functional
[3] = test system: Human immunodeficiency virus 1; assay: Antiviral activity against HIV1 isolate with RT 101R, 103N, 181C, 190A mutation relative to wild type; assay type: functional
Hepatitis B virus = assay: Inhibition of hepatitis B virus replication; assay type: functional, organism-based
[4] = test system: Human immunodeficiency virus 1; assay: Antiviral activity against HIV1 isolate with RT K103N-K101Q-P225H mutation; assay type: functional, organism-based
Method in brief: (§1)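 VSV-G-pseudotyped pNL4-3.Luc.R−E− molecular clones carrying the RT mutations, single-round infection of HeLa-JC53 cells (15,000/well) at MOI 0.03. Compounds serially diluted 1:4 in DMSO then in phenol red-free DMEM with 2% FBS, final DMSO 0.2%. Incubated 48 h at 37°C, 5% CO2. Luciferase read-out by chemiluminescence gives the EC50. Fold change is relative to wt virus, mean of two tests.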

[5] = molecular target: DNA polymerase beta (Homo sapiens) (UniProt P06746); assay: Inhibition of human DNA polymerase beta upto 45 uM
[6] = test system: Human immunodeficiency virus 1; assay: Antiviral activity against HIV1 NL4-3 with Y188L mutation in Hela-JC53 cells in the presence of 50% human serum after 48 hrs; assay type: functional, organism-based; conditions: Human immunodeficiency virus 1, NL4-3, Hela-JC53, 48 h
Method in brief: (§2)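 VSV-G-pseudotyped Y188L NL4-3.Luci.R−E− virus (MOI 0.03) infecting HeLa-JC53 cells (1.5 × 10^4) in phenol red-free DMEM with 2% FBS. Serially diluted compound was added, then heat-inactivated human serum at final 0, 5, 10, 20, 30, 40 or 50%. Cultures ran 48 h at 37°C in 5% CO2, read by Bright-Glo luciferase chemiluminescence. EC50 was taken by nonlinear regression.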

[7] = test system: Human immunodeficiency virus 1; assay: Antiviral activity against HIV1 NL4-3 with Y188L mutation in Hela-JC53 cells in the presence of 20% human serum after 48 hrs; assay type: functional, organism-based; conditions: Human immunodeficiency virus 1, NL4-3, Hela-JC53, 48 h; method in brief: as §2
[8] = test system: Human immunodeficiency virus 1; assay: Antiviral activity against HIV1 isolate with RT V106I, D123G, Y181C, F227L mutation in Hela-JC-53 cells; assay type: functional
Hepatitis C virus = assay: Inhibition of hepatitis C virus replication; assay type: functional, organism-based; conditions: Hepacivirus hominis
[9] = test system: Human immunodeficiency virus 1; assay: Antiviral activity against wild type HIV1 NL4-3 in Hela-JC53 cells in the presence of 50% human serum after 48 hrs; assay type: functional, organism-based; conditions: Human immunodeficiency virus 1, NL4-3, Hela-JC53, 48 h
Method in brief: (§3)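 HeLa-JC53 cells (1.5 × 10^4) infected with VSV-G-pseudotyped NL4-3.Luci.R−E− reporter virus at MOI 0.03, with 1:4 serial compound dilutions. Heat-inactivated human serum added to final 0–50% on a basal 2% FBS medium. Incubated 48 h at 37°C in 5% CO2. Luciferase read-out; EC50 by nonlinear regression.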

[10] = test system: Human immunodeficiency virus 1; assay: Antiviral activity against HIV1 NL4-3 with Y188L mutation in Hela-JC53 cells in the presence of 5% human serum after 48 hrs; assay type: functional, organism-based; conditions: Human immunodeficiency virus 1, NL4-3, Hela-JC53, 48 h; method in brief: as §2
[11] = test system: Human immunodeficiency virus 1; assay: Antiviral activity against HIV1 isolate with RT T369I mutation in Hela-JC-53 cells; assay type: functional
[12] = test system: Human immunodeficiency virus 2; assay: Inhibition of HIV2(NIH-Z) isolate; assay type: functional, organism-based
Method in brief: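 HeLa-JC53-LTR-Luci cells (HIV-1 LTR-driven luciferase) infected with HIV-2 at MOI 0.03, with 1:4 serial compound dilutions (final DMSO 0.2%, 2% FBS medium). Incubated 48 h at 37°C in 5% CO2. Luciferase chemiluminescence read-out.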

[13] = test system: Human immunodeficiency virus 1; assay: Antiviral activity against HIV1 isolate with RT K103N mutation; assay type: functional, organism-based; method in brief: as §1
[14] = test system: Human immunodeficiency virus 1; assay: Antiviral activity against wild type HIV1 NL4-3 in Hela-JC53 cells in the presence of 20% human serum after 48 hrs; assay type: functional, organism-based; conditions: Human immunodeficiency virus 1, NL4-3, Hela-JC53, 48 h; method in brief: as §3
[15] = Cmax in dog at 10 mg/kg, iv; assay type: ADME, organism-based, Canis lupus familiaris; design: dose 10 mg/kg, route intravenous; conditions: in vivo
[16] = test system: Human immunodeficiency virus 1; assay: Antiviral activity against HIV1 isolate with RT V106I, Y181C mutation in Hela-JC-53 cells; assay type: functional
[17] = test system: Human immunodeficiency virus 1; assay: Antiviral activity against HIV1 isolate with RT V106I, D123G, Y181C, F227L, T369I mutation in Hela-JC-53 cells; assay type: functional
[18] = Bioavailability in dog at 20 mg/kg, po; assay type: ADME, organism-based, Canis lupus familiaris; conditions: in vivo
Method in brief: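 Dogs given 10 mg/kg i.v. or 20 mg/kg p.o., n = 3 per time point. Plasma sampled predose through 24 h. Bioavailability = (oral AUC0-∞/intravenous AUC0-∞) × 100.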

[19] = test system: Human immunodeficiency virus 1; assay: Antiviral activity against HIV1 isolate with RT K103N-V108I-A98G mutation; assay type: functional, organism-based; method in brief: as §1
[20] = test system: Human immunodeficiency virus 1; assay: Antiviral activity against HIV1 isolate with RT V106I mutation; assay type: functional, organism-based; method in brief: as §1
[21] = Half life in dog at 10 mg/kg, iv; assay type: ADME, organism-based, Canis lupus familiaris; design: dose 10 mg/kg, route intravenous; conditions: in vivo
[22] = test system: Human immunodeficiency virus 1; assay: Antiviral activity against wild type HIV1; assay type: functional, organism-based
[23] = test system: Human immunodeficiency virus 1; assay: Antiviral activity against HIV1 NL4-3 with Y188L mutation in Hela-JC53 cells in the presence of 40% human serum after 48 hrs; assay type: functional, organism-based; conditions: Human immunodeficiency virus 1, NL4-3, Hela-JC53, 48 h; method in brief: as §2
[24] = test system: Human immunodeficiency virus 1; assay: Antiviral activity against HIV1 isolate with RT Y181C mutation in Hela-JC-53 cells; assay type: functional
[25] = Tmax in dog at 20 mg/kg, po; assay type: ADME, organism-based, Canis lupus familiaris; design: dose 20 mg/kg, route oral; conditions: in vivo
[26] = test system: Human immunodeficiency virus 1; assay: Antiviral activity against wild type HIV1 NL4-3 in Hela-JC53 cells in the presence of 40% human serum after 48 hrs; assay type: functional, organism-based; conditions: Human immunodeficiency virus 1, NL4-3, Hela-JC53, 48 h; method in brief: as §3
[27] = test system: Human immunodeficiency virus 1; assay: Antiviral activity against HIV1 NL4-3 with Y188L mutation in Hela-JC53 cells in the presence of 30% human serum after 48 hrs; assay type: functional, organism-based; conditions: Human immunodeficiency virus 1, NL4-3, Hela-JC53, 48 h; method in brief: as §2
[28] = test system: Human immunodeficiency virus 1; assay: Inhibition of wild type clade B HIV1 NL4-3; assay type: functional, organism-based
Method in brief: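 Single-round assay in HeLa-JC53 cells (15,000/well) using VSV-G-pseudotyped pNL4-3.Luc.R−E−-derived virus at MOI 0.03. Compounds serially diluted 1:4 in DMSO then medium (2% FBS; final DMSO 0.2%). Incubated 48 h at 37°C in 5% CO2. Luciferase chemiluminescence read-out; EC50 determined.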

[29] = Plasma concentration in dog at 20 mg/kg, po after 12 hrs; assay type: ADME, organism-based, Canis lupus familiaris; design: dose 20 mg/kg, route oral
[30] = test system: Human immunodeficiency virus 1; assay: Antiviral activity against HIV1 isolate with RT K103N-Y181C mutation; assay type: functional, organism-based; method in brief: as §1
[31] = test system: Human immunodeficiency virus 1; assay: Antiviral activity against HIV1 isolate with RT K103N-Y188L mutation; assay type: functional, organism-based; method in brief: as §1
[32] = test system: Human immunodeficiency virus 1; assay: Antiviral activity against HIV1 isolate with RT K103N-K101Q mutation; assay type: functional, organism-based; method in brief: as §1
[33] = Plasma concentration in dog at 10 mg/kg, iv after 12 hrs; assay type: ADME, organism-based, Canis lupus familiaris; design: dose 10 mg/kg, route intravenous
[34] = test system: Human immunodeficiency virus 1; assay: Antiviral activity against HIV1 isolate with RT G190A mutation; assay type: functional, organism-based; method in brief: as §1
[35] = test system: Human immunodeficiency virus 1; assay: Antiviral activity against HIV1 isolate V106I-Y188L mutant; assay type: functional, organism-based
[36] = test system: Human immunodeficiency virus 1; assay: Antiviral activity against HIV1 NL4-3 in Hela-JC53 cells in the presence of 10% human serum after 48 hrs; assay type: functional, organism-based; conditions: Human immunodeficiency virus 1, NL4-3, Hela-JC53, 48 h; method in brief: as §3

SMILES: Cc1ccnc2c1NC(=O)c1cccnc1N2C1CC1 [NEVIRAPINE]
- Fold change [1]: >100
- Fold change [2]: >100
- Fold change [3]: >100

SMILES: NS(=O)(=O)c1ccc(NC(=O)CSc2nnc(Br)n2-c2ccc(C3CC3)c3ccccc23)c(Cl)c1
- Activity (Hepatitis B virus): inactive
- EC50 [4]: 0.11 nM
- Activity [5]: inactive
- EC50 [6]: 79.9 nM
- EC50 [7]: 43.3 nM
- Fold change [8]: 9.1
- Activity (Hepatitis C virus): inactive
- EC50 [9]: 13 nM
- EC50 [10]: 13.7 nM
- Fold change [11]: 1.3
- Activity [12]: inactive
- EC50 [13]: 0.09 nM
- EC50 [14]: 7.1 nM
- Cmax [15]: 4420 ng/mL
- Fold change [16]: 5.4
- Fold change [17]: 31.2
- bioavailability [18]: 47.1%
- EC50 [19]: 0.24 nM
- EC50 [20]: 0.09 nM
- half-life [21]: 2.89 h
- EC50 [22]: 0.14 nM
- EC50 [23]: 54 nM
- Fold change [24]: 1.9
- Tmax [25]: 5.3 h
- EC50 [26]: 9.5 nM
- EC50 [27]: 45.9 nM
- Activity [28]: Active
- concentration at 12 h [29]: 742 ng/mL
- EC50 [30]: 0.23 nM
- EC50 [31]: 1.07 nM
- EC50 [32]: 0.15 nM
- concentration at 12 h [33]: 283 ng/mL
- EC50 [34]: 0.19 nM
- EC50 [35]: 2.27 nM
- EC50 [36]: 3.9 nM
